SMARCA2 act = increases SMARCA2 function in MMTV reporter cells; MG213 cells, MMTV-luciferase reporter, dexamethasone, overnight; activation, % at 9.1 µM; hit rate 1% among 370,000; in the data active means activation above about 7.8%;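 further: 0% = vehicle wells and 100% = reference activator wells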
ASAP1 inh = inhibitors of human ASAP1 ArfGAP activity; Q9ULH1; inhibition, % at 16.5 µM; hit rate 0.19% among 360,000; ASAP1-stimulated ARF1 GTP hydrolysis, GDP FP detection; in the data active means inhibition above about 25%;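 further: 0% = vehicle with enzyme and substrate and 100% = no enzyme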
Target sequence (Q9ULH1 325-724 limits assumed): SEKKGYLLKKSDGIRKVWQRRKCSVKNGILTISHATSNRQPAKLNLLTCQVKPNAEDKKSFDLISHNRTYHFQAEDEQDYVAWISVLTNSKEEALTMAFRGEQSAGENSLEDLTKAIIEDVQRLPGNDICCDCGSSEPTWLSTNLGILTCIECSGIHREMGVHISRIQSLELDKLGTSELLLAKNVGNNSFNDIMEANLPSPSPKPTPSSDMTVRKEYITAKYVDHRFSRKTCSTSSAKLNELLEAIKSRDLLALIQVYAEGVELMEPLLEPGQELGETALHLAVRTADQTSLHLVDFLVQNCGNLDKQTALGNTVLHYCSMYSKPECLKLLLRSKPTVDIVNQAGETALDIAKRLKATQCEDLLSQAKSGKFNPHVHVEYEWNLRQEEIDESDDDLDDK
ARFGAP1 inhibitor = inhibitors of rat ARFGAP1; hit rate 0.26% among 360,000; AID 651572; inhibition, % at 16.5 µM; Arfgap1-stimulated ARF1 GTP hydrolysis, GDP FP detection;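 active means inhibition above a per-plate limit, mean inhibition of low control wells plus 3 SD, cut at about 25% in these data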;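 further: 0% = DMSO wells with enzyme and 100% = wells lacking Arfgap1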
Target sequence (Q62848 1-136 limits assumed): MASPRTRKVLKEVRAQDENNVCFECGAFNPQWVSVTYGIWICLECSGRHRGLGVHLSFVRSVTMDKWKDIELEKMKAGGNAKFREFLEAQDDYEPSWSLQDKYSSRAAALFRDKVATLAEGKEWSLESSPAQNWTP
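Repeats: one replicate per compound; assay system: rat Arfgap1 catalytic domain, aa 1-136; times: enzyme reaction 120 min at 25 °C after 20 min preincubation; detection: FP of antibody-bound GDP Alexa 633 tracer, ex 620/em 688 nm; benchmarks: high control wells lacking Arfgap1, low control full reaction with DMSO; reagent: human ARF1(Δ1-17)-GTP substrate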
esBAF inh = inhibitors of esBAF chromatin remodeling in mouse ES cells | Bmi1-luciferase knock-in reporter, 24 h; 100% = twice the neutral-well signal | hit rate 2% among 350,000 | reporter increase, % at 12.5 µM | AID 602393; in the data active means activation above about 40%; inconclusive means no clear call, values can overlap the other calls;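 further: 0% = median of the plate's neutral control wells and 100% = double that signal; a rise in the Bmi1 reporter signal indicates esBAF inhibition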
SMARCA2 act conf = SMARCA2 activation, confirmation screen | shares compounds with SMARCA2 act | MG213 cells, MMTV-luciferase with dexamethasone, luminescence, overnight; MG213 cells expressing E1A, Rb sequestered; DMSO wells 0%, reference activator 100% | activation, % at 9.1 µM | hit rate 30% among 3,500;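 active means activation above its plate's cutoff, the mean activation of tested wells plus 3 SD, cut at about 7.9% in these data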
GAL4-VP16 Luc = GAL4-VP16 reporter activation counter-screen. activation, % at 9.1 µM. HEK293 GAL4-VP16 pG5luc reporter, luciferase luminescence; scaled: DMSO wells 0%, SAHA wells 100%. hit rate 41% among 3,500. shares compounds with SMARCA2 act;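 active means activation above the solvent-only control well mean plus 3 SD, averaged across control plates, cut at about 5.2% in these data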
* marks the source's active call; other numbers are inactive results; ? = inconclusive; . = no result given; ! = a repeat was not active. The list is not random: actives were taken first. Their share in the collection is about 2.6%.

SMILES	SMARCA2 act	ASAP1 inh	ARFGAP1 inhibitor	esBAF inh	SMARCA2 act conf	GAL4-VP16 Luc
O=C1CC(Sc2ccc(Cl)cc2)C(=O)N1c1ccc2c(c1)OCCO2 (stereo not drawn)	8.4*	-4	4	.	-3	0
O=C(c1noc2c1CCc1ccccc1-2)N1CCOCC1	9.3*	4	-1	26	9.6*	5
C[C@H]1CN([C@@H](C)CO)C(=O)c2cc(NC(=O)NC3CCCCC3)ccc2O[C@H]1CN(C)S(C)(=O)=O	.	.	.	0	.	.
Cc1ccnc(NC(=O)CCCOc2cc(=O)n(C)c3ccccc23)c1	22*!	-4	-1	-5	9.1*	0
Clc1ccc2oc(-c3ccccc3)cc(=NCCCN3CCOCC3)c2c1	17*	-6	-6	.	14*	5.6*
O=C(Nc1ccc(NC(=O)c2ccco2)nc1)c1cccc(F)c1	1	-1	10	11	.	.
CCNC(=O)COC(=O)c1ccc(-c2nc3ccccc3s2)s1	5	11	-2	.	.	.
C[C@H]1CN([C@@H](C)CO)C(=O)c2cccc(NC(=O)C3CC3)c2O[C@@H]1CN(C)Cc1ccccc1	.	.	.	0	.	.
CCN1[C@@H]2c3ccc(-c4ccc(OC)cc4)c(=O)n3C[C@@H]2[C@@H](CO)[C@@H]1C(=O)NC1CCC1	.	.	.	1	.	.
O=C(C[C@H]1C[C@@H]2c3cc(NC(=O)Cc4ccncc4)ccc3O[C@@H]2[C@H](CO)O1)NCc1cccnc1	.	.	.	-9	.	.
CC=Cc1ccc2n(c1=O)C[C@@H]1[C@@H](CO)[C@H](C(=O)NCC3CC3)[C@H]2N1S(=O)(=O)c1cn(C)cn1 (mixture of isomers)	.	.	.	-1	.	.
CCOc1cnn(-c2cc(Oc3ccc(C)cc3)ncn2)c(=O)c1Cl	-2	6	-5	.	.	.
COc1cccc(NC(=O)c2ncc(Cl)c(Cl)c2Cl)c1	8.7*	-18	-4	5	6	2
CCN1CCN(c2ccc(NC(=O)c3cc4ccccc4cc3OC)cc2C)CC1	12*	11	3	8	8.1*	13*
Cc1ccc(NC(=O)c2ccc([N+](=O)[O-])cc2Cl)nc1	9.1*	-8	20	.	6	9.7*
CCc1ccc(/C=N/Nc2ncnc3nc[nH]c23)cc1	8.3*	4	9	8	6	13*
O=C1NC(=S)N/C1=C/c1cc2c(cc1[N+](=O)[O-])OCO2	11*	-5	5	-5	2	3
COc1ccc(-c2cc(C(F)(F)F)nc(-n3cc(Cl)cn3)n2)cc1	8.5*	13	4	.	2	0
CCN(CC)S(=O)(=O)c1ccc(NC(=O)CCC2CCCCC2)cc1	9.4*	-15	4	-23	5	1
COCCNC(=O)c1cc(Br)ccc1Cl	-5	3	0	-4	.	.
Fc1ccc2cnc(C3=CCCCC3)cc2c1	3	-14	1	?	.	.
Cc1cc(C(=O)Nc2cccc3c2O[C@H](CN(C)Cc2ccc(-c4ccccc4)cc2)[C@@H](C)CN([C@@H](C)CO)C3=O)n(C)n1	.	.	.	-3	.	.
O=C(O)C[C@@H]1C[C@@H]2c3cc(NC(=O)NC4CCCC4)ccc3O[C@@H]2[C@@H](CO)O1	.	.	.	-2	.	.
Cc1ccc(S(=O)(=O)N(C)CC(=O)NCC(=O)Nc2ccc(F)c(F)c2F)cc1	-3	9	15	0	.	.
COc1ccc(/C=C2\COc3ccccc3C2=O)c(OC)c1	8.9*	-21	-6	63*	6	5.2*
SMILES	SMARCA2 act	ASAP1 inh	ARFGAP1 inhibitor	esBAF inh	SMARCA2 act conf	GAL4-VP16 Luc
Cc1c(-c2ccccc2)nc2ccccc2c1C(=O)NCc1cccs1	8.1*	-3	2	.	-2	1
Cn1cccc1/C=C1\SC(=Nc2cccc(O)c2)NC1=O	9.9*	8	15	?	10*	11*
Cc1nc2ccc(Cl)cc2nc(C)/c1=N\O	8.1*	-6	11	20	9.7*	8.7*
CCn1c(C)nc2cc(C(=O)NNS(=O)(=O)c3c(C)c(C)cc(C)c3C)ccc21	12*	6	3	-9	-1	0
CCC(=O)N1C[C@H](C)[C@@H](OC)CN(C)C(=O)c2ccc(NC(=O)C3CCOCC3)cc2OC[C@H]1C	.	.	.	-8	.	.
C[C@@H](NC(=O)[C@H]1[C@H](CO)[C@H]2Cn3c(cccc3=O)[C@@H]1N2Cc1ccncc1)c1ccccc1	.	.	.	-1	.	.
Cc1noc(C)c1NC(=O)Nc1ccc2c(c1)C(=O)N([C@H](C)CO)C[C@@H](C)[C@H](CN(C)S(=O)(=O)c1ccc(F)cc1)OCCCC[C@H](C)O2	.	.	.	0	.	.
CCCC(=O)Nc1ccc2c(c1)OC[C@H](C)N(CC1CCCC1)C[C@H](C)[C@@H](OC)CN(C)C2=O	.	.	.	1	.	.
Cc1ccccc1CCN(C(=O)CN1C(=O)c2ccccc2S1(=O)=O)C(C(=O)NCC1CCCO1)c1ccncc1 (stereo not drawn)	9.0*	9	13	.	-1	1
CN(CCN1CCOCC1)C(=O)c1cc(COc2ccc(F)cc2Cl)on1	-2	-5	1	11	.	.
COCCn1c(/C=C/c2ccccc2)nc2ccccc21	9.2*	0	-2	37*	7	13*
C[C@@H]1CN([C@H](C)CO)C(=O)Cc2cc(NS(=O)(=O)c3cn(C)cn3)ccc2O[C@H]1CN(C)S(=O)(=O)c1cccs1	.	.	.	-2	.	.
CS(=O)(=O)c1cccc(C(=O)Nc2cccc(-c3nc4ccccc4[nH]3)c2)c1	4	11	14	13	.	.
O=c1c2ccccc2nnn1CSc1nc2ccccc2c(=O)n1CCCO	-4	-10	9	-5	.	.
Cc1cccc(C(=O)Nc2ccc3c(c2)ncn3C)c1	12*	12	5	2	8.3*	19*
N#CC(=C1NC(=O)c2ccccc21)c1nc2ccccc2n1CCO	20*	-3	6	22	-13	18*
Cn1c(N)c(C(=O)COC(=O)CCCN2C(=O)c3ccccc3C2=O)c(=O)n(C)c1=O	-2	17	10	-2	.	.
O=C(Nc1ccc2c(c1)OCCO2)N1CCOCC1	9.7*	-18	-3	.	0	3
COCCCNC(=O)CSC1=Nc2ccccc2C2=NC(c3ccccc3)C(=O)N12 (stereo not drawn)	-1	-9	-18	-2	.	.
Cc1cc(NC(=O)c2ccccc2)ccc1NC(=O)c1ccccc1Cl	-1	0	5	7	.	.
Cc1cccc(Cc2cnc(NC(=O)c3ccc(C)o3)s2)c1	11*	2	9	.	7	4
N#CC1(c2ccc(NC(=O)c3ccccc3F)cc2)CCCC1	9.5*	-2	1	.	9.3*	8.6*
COc1ccc(CN(C)C[C@@H]2Oc3ccc(NC(=O)NC(C)C)cc3C(=O)N([C@H](C)CO)C[C@@H]2C)cc1	.	.	.	-2	.	.
CCCCc1ccc(NC(=O)CC(C)C)cc1	9.7*	4	-4	48*	4	4
O=C(NCc1nnc2c(C(F)(F)F)cc(Cl)cn12)c1cccnc1	9.5*	9	1	-11	-4	2
Nc1c(C(=O)O)sc2nc3c(cc12)CCCC3	-3	10	-15	.	.	.
CC(=O)c1ccc(/C=C/c2nc3ccccc3n2C)o1	8.8*	2	11	.	23*	12*

Assay outcomes deposited in PubChem BioAssay by several laboratories.
